Where “and” joins values, the source holds several entries; their conditions need not be identical. Equal entries are not always repeated.
System: U2OS
Test: Multiplex assay against U2OS
Format: toxicity, cell-based
Settings: human, number of replicates 2
How it was run: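 Compound was added to live cells that had been stained at seeding with Hoechst33342, BioTracker Green Microtubule Cytoskeleton Dye, MitoTracker Red and Annexin V Alexa Fluor 680, and imaging followed on a CQ1 microscope at 37°C and 5% CO2. CellPathfinder machine-learning gating divided cells into Hoechst high-intensity objects or normal cells, normal cells into healthy, pyknosed or fragmented nuclei, and pyknosed cells into mitotic or apoptotic. Tubulin, mitochondrial-mass and membrane-permeability phenotypes are per cents of healthy-nucleus cells.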

[1] = 12 h, 1 µM, compound concentration 1 uM
[2] = 12 h, 10 µM, compound concentration 10 uM
[3] = 24 h, 1 µM, compound concentration 1 uM
[4] = 24 h, 10 µM, compound concentration 10 uM
[5] = 48 h, 1 µM, compound concentration 1 uM
[6] = 48 h, 10 µM, compound concentration 10 uM

N=C(N)NCCC[C@H](NC(=O)COCC(c1ccccc1)c1ccccc1)C(=O)O.O=C(O)C(F)(F)F
Population Apoptotic (%) [1]: 100% and 45%
Population Healthy Nuclei (%) [1]: 40% and 87%
Population Hoechst High Intensity Objects (%) [1]: 0%
Population Membrane Permeable-Phenotype (%) [1]: 0% and 1%
Population Mitochondria Different-Phenotype (%) [1]: 0%
Population Normal (%) [1]: 100% and 99%
Population Pyknosed Nuclei (%) [1]: 13% and 9%
Population Tubulin-Different-Phenotype (%) [1]: 41% and 86%
Population Apoptotic (%) [2]: 50% and 58%
Population Fragmented Nuclei (%) [2]: 3%
Population Healthy Nuclei (%) [2]: 70% and 88%
Population Hoechst High Intensity Objects (%) [2]: 0%
Population Membrane Permeable-Phenotype (%) [2]: 4% and 1%
Population Mitochondria Different-Phenotype (%) [2]: 4% and 0%
Population Mitotic Cells (%) [2]: 50% and 41%
Population Normal (%) [2]: 100%
Population Tubulin-Different-Phenotype (%) [2]: 71% and 83%
Population Apoptotic (%) [3]: 40% and 51%
Population Healthy Nuclei (%) [3]: 55% and 88%
Population Hoechst High Intensity Objects (%) [3]: 0%
Population Membrane Permeable-Phenotype (%) [3]: 13% and 0%
Population Mitochondria Different-Phenotype (%) [3]: 0%
Population Mitotic Cells (%) [3]: 60% and 48%
Population Normal (%) [3]: 100%
Population Pyknosed Nuclei (%) [3]: 18% and 9%
Population Tubulin-Different-Phenotype (%) [3]: 73% and 87%
Population Apoptotic (%) [4]: 71% and 50%
Population Fragmented Nuclei (%) [4]: 7% and 2%
Population Healthy Nuclei (%) [4]: 73% and 88%
Population Hoechst High Intensity Objects (%) [4]: 0%
Population Membrane Permeable-Phenotype (%) [4]: 3% and 0%
Population Mitochondria Different-Phenotype (%) [4]: 3% and 0%
Population Mitotic Cells (%) [4]: 28% and 50%
Population Normal (%) [4]: 100%
Population Pyknosed Nuclei (%) [4]: 18% and 8%
Population Tubulin-Different-Phenotype (%) [4]: 67% and 85%
Population Apoptotic (%) [5]: 50% and 43%
Population Healthy Nuclei (%) [5]: 63% and 89%
Population Hoechst High Intensity Objects (%) [5]: 0%
Population Membrane Permeable-Phenotype (%) [5]: 11% and 0%
Population Mitochondria Different-Phenotype (%) [5]: 7% and 0%
Population Mitotic Cells (%) [5]: 50% and 56%
Population Normal (%) [5]: 100%
Population Pyknosed Nuclei (%) [5]: 14% and 6%
Population Tubulin-Different-Phenotype (%) [5]: 73% and 85%
Population Apoptotic (%) [6]: 35% and 55%
Population Fragmented Nuclei (%) [6]: 7% and 2%
Population Healthy Nuclei (%) [6]: 70% and 93%
Population Hoechst High Intensity Objects (%) [6]: 0%
Population Membrane Permeable-Phenotype (%) [6]: 2% and 1%
Population Mitochondria Different-Phenotype (%) [6]: 2% and 0%
Population Mitotic Cells (%) [6]: 64% and 44%
Population Normal (%) [6]: 100% and 99%
Population Tubulin-Different-Phenotype (%) [6]: 63% and 95%

Cc1cccc(S(=O)(=O)N(C)[C@H](C)CCN2CCC(C)CC2)c1.Cl
Population Apoptotic (%) [1]: 72% and 100%
Population Fragmented Nuclei (%) [1]: 5% and 14%
Population Healthy Nuclei (%) [1]: 84% and 82%
Population Hoechst High Intensity Objects (%) [1]: 0%
Population Membrane Permeable-Phenotype (%) [1]: 0%
Population Mitochondria Different-Phenotype (%) [1]: 0%
Population Normal (%) [1]: 100%
Population Pyknosed Nuclei (%) [1]: 10% and 2%
Population Apoptotic (%) [2]: 50%
Population Healthy Nuclei (%) [2]: 53% and 89%
Population Hoechst High Intensity Objects (%) [2]: 0%
Population Membrane Permeable-Phenotype (%) [2]: 0%
Population Mitochondria Different-Phenotype (%) [2]: 0% and 1%
Population Mitotic Cells (%) [2]: 50%
Population Normal (%) [2]: 100%
Population Tubulin-Different-Phenotype (%) [2]: 42% and 46%
Population Apoptotic (%) [3]: 41% and 14%
Population Fragmented Nuclei (%) [3]: 4% and 10%
Population Healthy Nuclei (%) [3]: 83% and 71%
Population Hoechst High Intensity Objects (%) [3]: 0%
Population Membrane Permeable-Phenotype (%) [3]: 1% and 0%
Population Mitochondria Different-Phenotype (%) [3]: 0%
Population Mitotic Cells (%) [3]: 58% and 85%
Population Normal (%) [3]: 100%
Population Pyknosed Nuclei (%) [3]: 11% and 17%
Population Apoptotic (%) [4]: 80% and 54%
Population Healthy Nuclei (%) [4]: 54% and 91%
Population Hoechst High Intensity Objects (%) [4]: 0%
Population Membrane Permeable-Phenotype (%) [4]: 0% and 2%
Population Mitochondria Different-Phenotype (%) [4]: 0% and 1%
Population Mitotic Cells (%) [4]: 20% and 45%
Population Normal (%) [4]: 100%
Population Tubulin-Different-Phenotype (%) [4]: 58% and 56%
Population Apoptotic (%) [5]: 59% and 46%
Population Fragmented Nuclei (%) [5]: 2% and 12%
Population Healthy Nuclei (%) [5]: 89% and 68%
Population Hoechst High Intensity Objects (%) [5]: 0%
Population Membrane Permeable-Phenotype (%) [5]: 2% and 0%
Population Mitochondria Different-Phenotype (%) [5]: 0%
Population Mitotic Cells (%) [5]: 40% and 53%
Population Normal (%) [5]: 100%
Population Pyknosed Nuclei (%) [5]: 8% and 18%
Population Tubulin-Different-Phenotype (%) [5]: 86% and 42%
Population Apoptotic (%) [6]: 30% and 62%
Population Healthy Nuclei (%) [6]: 92% and 51%
Population Hoechst High Intensity Objects (%) [6]: 0%
Population Mitochondria Different-Phenotype (%) [6]: 0%
Population Mitotic Cells (%) [6]: 69% and 37%
Population Normal (%) [6]: 99% and 100%
Population Tubulin-Different-Phenotype (%) [6]: 62% and 46%

CN(C)CCN(Cc1ccc(-c2ccc(CNCCc3ccccc3)cc2)cc1)C(=O)CCC1CCCC1.Cl.Cl
Population Apoptotic (%) [1]: 77% and 66%
Population Fragmented Nuclei (%) [1]: 17% and 9%
Population Healthy Nuclei (%) [1]: 55% and 78%
Population Hoechst High Intensity Objects (%) [1]: 0%
Population Membrane Permeable-Phenotype (%) [1]: 0% and 6%
Population Mitochondria Different-Phenotype (%) [1]: 36% and 27%
Population Mitotic Cells (%) [1]: 22% and 33%
Population Normal (%) [1]: 100%
Population Pyknosed Nuclei (%) [1]: 26% and 11%
Population Tubulin-Different-Phenotype (%) [1]: 42% and 43%
Population Apoptotic (%) [2]: 100% and 99%
Population Fragmented Nuclei (%) [2]: 7% and 5%
Population Healthy Nuclei (%) [2]: 11% and 13%
Population Hoechst High Intensity Objects (%) [2]: 0% and 2%
Population Membrane Permeable-Phenotype (%) [2]: 100%
Population Mitochondria Different-Phenotype (%) [2]: 100% and 88%
Population Mitotic Cells (%) [2]: 0%
Population Normal (%) [2]: 100% and 97%
Population Pyknosed Nuclei (%) [2]: 80% and 81%
Population Tubulin-Different-Phenotype (%) [2]: 100% and 88%
Population Apoptotic (%) [3]: 78% and 64%
Population Fragmented Nuclei (%) [3]: 10% and 23%
Population Healthy Nuclei (%) [3]: 73% and 44%
Population Hoechst High Intensity Objects (%) [3]: 0%
Population Membrane Permeable-Phenotype (%) [3]: 7% and 5%
Population Mitochondria Different-Phenotype (%) [3]: 39% and 57%
Population Mitotic Cells (%) [3]: 21% and 35%
Population Normal (%) [3]: 100%
Population Pyknosed Nuclei (%) [3]: 16% and 32%
Population Tubulin-Different-Phenotype (%) [3]: 44% and 36%
Population Apoptotic (%) [4]: 100% and 96%
Population Healthy Nuclei (%) [4]: 3% and 6%
Population Hoechst High Intensity Objects (%) [4]: 0% and 3%
Population Membrane Permeable-Phenotype (%) [4]: 100%
Population Mitochondria Different-Phenotype (%) [4]: 100% and 88%
Population Mitotic Cells (%) [4]: 0% and 3%
Population Normal (%) [4]: 100% and 96%
Population Pyknosed Nuclei (%) [4]: 76% and 87%
Population Tubulin-Different-Phenotype (%) [4]: 100% and 88%
Population Apoptotic (%) [5]: 80% and 83%
Population Fragmented Nuclei (%) [5]: 26% and 10%
Population Healthy Nuclei (%) [5]: 34% and 70%
Population Hoechst High Intensity Objects (%) [5]: 0%
Population Mitotic Cells (%) [5]: 20% and 16%
Population Normal (%) [5]: 100%
Population Pyknosed Nuclei (%) [5]: 40% and 18%
Population Tubulin-Different-Phenotype (%) [5]: 58% and 62%
Population Apoptotic (%) [6]: 93% and 97%
Population Fragmented Nuclei (%) [6]: 8% and 14%
Population Hoechst High Intensity Objects (%) [6]: 0% and 1%
Population Membrane Permeable-Phenotype (%) [6]: 100%
Population Mitochondria Different-Phenotype (%) [6]: 100%
Population Mitotic Cells (%) [6]: 6% and 2%
Population Normal (%) [6]: 100% and 98%
Population Pyknosed Nuclei (%) [6]: 66% and 80%
Population Tubulin-Different-Phenotype (%) [6]: 100%

From ChEMBL document CHEMBL5303300, “EUbOPEN Chemogenomics Library - Multiplex” (2023)
